Assay results taken from ChEMBL document CHEMBL1649392, “Synthesis of substituted 3-amino-N-phenyl-1H-indazole-1-carboxamides endowed with antiproliferative activity” (Eur J Med Chem, 2011).
The source made the active and inactive calls.

Columns and labels:
Assay type in all cases: functional, cell-based
K562 [1] = experiment: Induction of cell cycle arrest in human K562 cells assessed as increase in accumulation at G0/G1 phase at 60 uM after 24 hrs by flow cytometric analysis
Procedure, shortened: (§1)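 K562 myeloblastic leukemia cells cultured 24 h with compound at 20, 40 or 60 µM, or untreated. Cells washed in ice-cold PBS and resuspended at 10⁶/mL in hypotonic propidium iodide (50 µg/mL) with 0.03% Nonidet P-40 in 0.1% sodium citrate. After 30 min, DNA content read by flow cytometry; sub-G0/G1, G0/G1, S and G2/M fractions scored.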

K562 [2] = experiment: Induction of apoptosis in human K562 cells assessed as increase in hypophosphorylated Rb level at 60 uM after 1.5 hrs by flow cytometric assay
Procedure, shortened: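 K562 cells treated with or without 60 µM compound. 1.5 × 10⁶ cells washed in PBS, fixed and permeabilized 20 min in Cytofix/Cytoperm, then washed in Perm/Wash buffer. Stained 30 min at 4 °C with FITC anti-total pRb or PE anti-hypophosphorylated pRb mAbs, washed, and analysed by flow cytometry.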

K562 [3] = experiment: Induction of cell cycle arrest in human K562 cells assessed as decrease in accumulation at G2/M phase at 40 uM after 24 hrs by flow cytometric analysis; procedure, shortened: as §1
K562 [4] = experiment: Induction of cell cycle arrest in human K562 cells assessed as decrease in accumulation at S phase at 40 uM after 24 hrs by flow cytometric analysis; procedure, shortened: as §1

Measured: Activity

Nc1nn(C(=O)Nc2ccc(Cc3ccccc3)cc2)c2ccc(Cl)cc12
active: K562 [1] | K562 [2] | K562 [3] | K562 [4]
